How the values were obtained:
[1] = Antiinflammatory activity in human neutrophils assessed as inhibition of fMet-Leu-Phe/Cytochalasin B-induced elastase release treated 5 mins before fMet-Leu-Phe/Cytochalasin B challenge; type: functional, cell-based; settings: Neutrophil
How it was run: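 Neutrophils from venous blood of healthy adult donors (20-28 y), isolated by dextran sedimentation, Ficoll Hypaque and hypotonic erythrocyte lysis; 6 × 10^5/mL with MeO-Suc-Ala-Ala-Pro-Val-p-nitroanilide substrate (100 µM), 37 °C for 2 min, then compound for 5 min. Stimulated with fMLP (100 nM)/CB (0.5 µg/mL). Absorbance at 405 nm monitored continuously; expressed as percent of drug-free activated control.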

[2] = Antiinflammatory activity in human neutrophils assessed as inhibition of fMet-Leu-Phe/Cytochalasin B-induced superoxide anion generation treated 5 mins before fMet-Leu-Phe/Cytochalasin B challenge by spectrophotometry; type: functional, cell-based; settings: Neutrophil
How it was run: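 Donor neutrophils (6 × 10^5/mL, Ca2+-free HBSS pH 7.4) were given 0.5 mg/mL ferricytochrome c and 1 mM Ca2+, held at 37 °C for 2 min, then exposed to compound (10-0.01 µg/mL) or DMSO for 5 min. Cytochalasin B (1 µg/mL) was added for 3 min, then fMLP (100 nM) for 10 min. SOD-inhibitable cytochrome c reduction was read at 550 nm (ε 21.1/mM/10 mm).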

Row | Structure (SMILES) | IC50 [1] | IC50 [2]
1 | CC(C)=CC[C@H]1C[C@@]23C[C@@H](CC=C(C)C)C(C)(C)[C@@](CC=C(C)C)(C(=O)C(C(=O)c4ccccc4)=C2OC1(C)C)C3=O | 1.16 µM | 0.88 µM
2 | CC[C@H](CC[C@@H](C)[C@H]1CC[C@H]2[C@@H]3CC=C4CC(=O)CC[C@]4(C)[C@H]3CC[C@]12C)C(C)C [BETA-SITOSTENONE] | > 30 µM | > 30 µM
3 | CC(C)=CCC/C(C)=C/CC/C(C)=C/CC[C@]1(C)CCc2cc(O)cc(C)c2O1 [DELTA-TOCOTRIENOL] | 15.1 µM | 14.8 µM
4 | c1ccc2c(c1)[I+]c1ccccc1-2 [DIPHENYLENEIODONIUM] |  | 1.7 µM
5 | O=S(=O)(F)Cc1ccccc1 [PHENYLMETHYLSULFONYLFLUORIDE] | 204 µM | 
6 | CC(C)=CCC/C(C)=C/CC/C(C)=C/CC/C=C(\C)CC/C=C(\C)CCC=C(C)C [SQUALENE] | > 30 µM | > 30 µM

Next, values leading:

Row | IC50 [1] | IC50 [2] | Structure (SMILES)
7 | 0.86 µM | 0.4 µM | C=C(C)[C@@H](CC=C(C)C)C[C@@]12C[C@@H](CC=C(C)C)C(C)(C)[C@]3(C=CC(C)(C)OC3=C(C(=O)c3cccc(O)c3)C1=O)C2=O [13-HYDROXYGARCIMULTIFLORONE B]
8 | > 30 µM | > 30 µM | COc1cc2ccc(=O)oc2c(OC)c1OC [FRAXIDIN METHYL ETHER]
9 | 4.65 µM | 5.58 µM | CC(C)=CCC1=C2OC(C)(C)[C@@H](CC=C(C)C)C[C@@]23C[C@@H](CC=C(C)C)C(C)(C)[C@@](C(=O)c2ccccc2)(C1=O)C3=O [GARCIMULTIFLORONE A]
10 | 0.14 µM | 0.11 µM | C=C(C)[C@@H](CC=C(C)C)C[C@@]12C[C@@H](CC=C(C)C)C(C)(C)[C@]3(C=CC(C)(C)OC3=C(C(=O)c3ccccc3)C1=O)C2=O [GARCIMULTIFLORONE B]
11 | 12.1 µM | 7.21 µM | C=C(C)[C@@H](CC=C(C)C)C[C@@]12C[C@H]3C[C@@H](C(C)(C)O)[C@](C(=O)c4ccccc4)(C1=O)C(=O)[C@@](CC(O)C(C)(C)O)(C2=O)C3(C)C (some centres not stated) [GARCIMULTIFLORONE C]
12 | > 30 µM | > 30 µM | COc1cc2ccc(=O)oc2cc1OC [SCOPARONE]
